Measured values taken from ChEMBL document CHEMBL1955785, “SAR and biological evaluation of 3-azabicyclo[3.1.0]hexane derivatives as μ opioid ligands” (Bioorg Med Chem Lett, 2012).

What was measured:
Mu-type opioid receptor [1] = target: T1, Mu-type opioid receptor (Homo sapiens, UniProt P35372); assay: Antagonist activity at human mu opioid receptor by GTP-gamma S binding assay
Mu-type opioid receptor [2] = target: T1, Mu-type opioid receptor; assay: Displacement of [3H]DAMGO from human mu opioid receptor
Outline: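 Human μ receptor filter-binding assay using [3H]DAMGO as the radioligand; Ki derived from displacement.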

[3] = Displacement of [3H]DPDPE from delta opioid receptor in dog brain after 90 mins by scintillation counting; parameters: species or system Canis lupus familiaris
[4] = Displacement of [3H]U-69,593 from kappa opioid receptor in dog brain after 90 mins by scintillation counting; parameters: species or system Canis lupus familiaris
[5] = Displacement of [3H]DAMGO from mu opioid receptor in dog brain after 90 mins by scintillation counting; parameters: species or system Canis lupus familiaris
[6] = target: Mu-type opioid receptor (Cavia porcellus) (UniProt P97266); assay: Antagonist activity at mu opioid receptor in guinea pig longitudinal muscle myenteric plexus assessed as inhibition of DAMGO-induced twitch tension at 1 uM after 10 mins; type: functional
Outline: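 Isolated guinea-pig myenteric plexus-longitudinal muscle was stimulated electrically at 0.1 Hz with a 1 ms pulse width at supramaximal voltage, then washed and rested for 20 min. Kappa antagonist nor-binaltorphimine (1 µM, 10 min) and captopril (1 µM) were added. Test compound was added once twitches plateaued, and 10 min later a cumulative DAMGO dose response was built (3 min contact, 1 min recording per concentration).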

T1 sequence (P35372 whole entry): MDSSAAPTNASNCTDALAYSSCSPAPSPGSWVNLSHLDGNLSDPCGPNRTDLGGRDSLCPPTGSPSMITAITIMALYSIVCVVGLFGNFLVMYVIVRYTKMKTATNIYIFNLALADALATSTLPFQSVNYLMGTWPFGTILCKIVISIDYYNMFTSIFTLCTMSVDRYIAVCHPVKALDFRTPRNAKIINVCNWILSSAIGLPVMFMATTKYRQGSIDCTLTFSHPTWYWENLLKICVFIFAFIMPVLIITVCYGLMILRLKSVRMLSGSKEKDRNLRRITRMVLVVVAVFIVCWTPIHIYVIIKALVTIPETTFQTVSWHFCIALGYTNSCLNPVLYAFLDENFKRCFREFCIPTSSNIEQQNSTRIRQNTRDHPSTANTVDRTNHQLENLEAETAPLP
Chain of Mu-type opioid receptor (Cavia porcellus) (P97266 whole entry): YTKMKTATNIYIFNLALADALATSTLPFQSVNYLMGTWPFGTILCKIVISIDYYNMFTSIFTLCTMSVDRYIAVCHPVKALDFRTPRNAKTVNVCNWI

SMILES	Ki (Mu-type opioid receptor [1]) [nM]	Ki (Mu-type opioid receptor [2]) [nM]	Ki [3] [nM]	Ki [4] [nM]	Ki [5] [nM]	inhibition [6] [%]
CC[C@]1(c2cccc(NS(C)(=O)=O)c2)[C@@H]2CN(CC3Cc4ccccc4C3O)C[C@@H]21 (stereo not given in full)	0.08	0.1	19	4.5	0.07	
CCCCCCN1C[C@@H]2[C@H](C1)[C@@]2(C)c1cccc(NS(C)(=O)=O)c1			869	270	14	< 10
CC[C@]1(c2cccc(NS(C)(=O)=O)c2)[C@@H]2CN(CCCc3ccccc3)C[C@@H]21			79	67	1.5	< 10
CCCCCCN1C[C@@H]2[C@H](C1)[C@@]2(C)c1cccc(NS(=O)(=O)c2cccnc2)c1			> 10000	1530	71	
C[C@]1(c2cccc(NS(C)(=O)=O)c2)[C@@H]2CN(CCCc3ccccc3)C[C@@H]21	3.5		183	94	4.1	< 10
CCCCCCN1C[C@@H]2[C@H](C1)[C@@]2(CCC)c1cccc(NS(C)(=O)=O)c1			66	328	10	< 10
CCCCCCN1C[C@@H]2[C@H](C1)[C@@]2(C)c1cccc(NS(=O)(=O)C(C)C)c1			1580	791	14	18
C[C@]1(c2cccc(NS(C)(=O)=O)c2)[C@@H]2CN(CC3Cc4ccccc4C3)C[C@@H]21	0.3	0.81	384	51	0.55	< 10
CC[C@]1(c2cccc(NS(C)(=O)=O)c2)[C@@H]2CN(CC(O)Cc3ccccc3)C[C@@H]21 (stereo not given in full)	2.5	6.6	595	70	2.6	
CCCCCCN1C[C@@H]2[C@H](C1)[C@@]2(C)c1cccc(NS(=O)(=O)CCC)c1			> 10000	1330	104	
CCCCCCN1C[C@@H]2[C@H](C1)[C@]2(c1cccc(NS(C)(=O)=O)c1)C(C)C			308	48	3	32
CCS(=O)(=O)Nc1cccc([C@@]2(C)[C@@H]3CN(CCCc4ccccc4)C[C@@H]32)c1			2900	219	37	
CCCCCCN1C[C@@H]2[C@H](C1)[C@@]2(CC)c1cccc(NS(C)(=O)=O)c1			> 10000	1340	50	
CC[C@]1(c2cccc(NS(C)(=O)=O)c2)[C@@H]2CN(CC3Cc4ccccc4C3)C[C@@H]21			29	22	0.2	
CCCCCCN1C[C@@H]2[C@H](C1)[C@@]2(C)c1cccc(NS(=O)(=O)CCOC)c1			464	172	10	> 10
